Measured values reported in PMC11106139 (Clinical Pharmacokinetics, 2024).

Tests used:
[1] = test system: children with achondroplasia; settings: 15 µg/kg per day, 1-year period, analysis of covariance; cited from earlier work
[2] = Population pharmacokinetic; format: in vivo, human; settings: SOLNC 0.8 and 2 mg/mL (phase III studies and commercial formulations)
Method in brief: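 Pooled plasma data from 159 children with achondroplasia on daily subcutaneous vosoritide (2.5–30 µg/kg) across three phase II and two phase III trials. Samples were assayed by validated ELISA or electrochemiluminescence, and mostly pre-dose points were excluded. The fit was a one-compartment model with change-point first-order absorption (Ka1/Ka2) and first-order elimination, using log-transform-both-sides and SAEM/importance sampling. Covariates were added stepwise (p<0.01) with backward elimination, against a reference weight of 20 kg.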

CC[C@H](C)[C@@H]1NC(=O)[C@H](CCCNC(=N)N)NC(=O)[C@H](CC(=O)O)NC(=O)[C@H](CC(C)C)NC(=O)[C@H](CCCCN)NC(=O)[C@H](CC(C)C)NC(=O)CNC(=O)[C@H](Cc2ccccc2)NC(=O)[C@@H](NC(=O)CNC(=O)[C@H](CCCCN)NC(=O)[C@H](CO)NC(=O)[C@H](CC(C)C)NC(=O)CNC(=O)[C@H](CCCCN)NC(=O)[C@H](CCCCN)NC(=O)[C@H](CC(N)=O)NC(=O)[C@H](C)NC(=O)CNC(=O)[C@H](CCCCN)NC(=O)[C@H](Cc2ccc(O)cc2)NC(=O)[C@H](CCCCN)NC(=O)[C@H](CCCNC(=N)N)NC(=O)[C@H](C)NC(=O)[C@H](CC(N)=O)NC(=O)[C@@H]2CCCN2C(=O)[C@H](Cc2c[nH]cn2)NC(=O)[C@H](CCC(=O)O)NC(=O)[C@H](CCC(N)=O)NC(=O)CNC(=O)[C@@H]2CCCN2)CSSC[C@@H](C(=O)O)NC(=O)CNC(=O)[C@H](CC(C)C)NC(=O)CNC(=O)[C@H](CO)NC(=O)[C@H](CCSC)NC(=O)[C@H](CO)NC(=O)CNC1=O [vosoritide]
increase in annualized growth velocity (least squares mean change from baseline) compared with placebo [1]: 1.57 cm/year | effect of dosing solution concentration on relative bioavailability (F) [2]: did not have any effect on F
